# Measured values from publication PMC7029794 (Cancer chemotherapy and pharmacology, 2019).
# Read-outs that look alike come from different tables or passages of the source.
# Key:
# [1] = adults at the recommended dose; cited from earlier work
# [2] = in vivo, po, 30 mg/kg, cited from earlier work
# [3] = CF1 mice, 5 minutes after injection, cited from earlier work
# [4] = Ribociclib protein binding in mouse plasma; type: in vitro ADME; details: CD1, mouse
# In short: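 The test compound was spiked into CD1 mouse plasma (sodium heparin) at final 500, 1000, 2500 and 5000 ng/ml. Spiked plasma was ultrafiltered through a 10 kDa cut-off device by centrifugation for 30 min at 3600 rpm, 37°C, and the filtrate was stored at −80°C. Fraction unbound was calculated as the filtrate concentration divided by the total plasma concentration.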
# [5] = type: in vivo, CD1 nude mice
# In short: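 Female CD1 nude mice (n=9) bearing cortical SJ-DIPGx7 allografts received a single oral 100 mg/kg dose (10 mg/ml in 0.5% methyl cellulose). Sampling used a population design with multiple samples per mouse up to 24 h: retro-orbital bleeds and terminal cardiac puncture, into heparin. Plasma was assayed by LC-MS/MS. A one-compartment model with an oral dosing compartment was fitted by nonlinear mixed-effects modelling (NONMEM).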
# [6] = Cerebral microdialysis study in non-tumor bearing mice; type: in vivo, CD1 nude mice; details: 100 mg/kg oral
# In short: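 After a single oral 100 mg/kg dose, brain ECF was microdialysed with Ringer's after at least 1 h probe equilibration. Plasma was sampled at 0.08, 1.5 and 7 h (some at 24 h). ECF was corrected by in vitro probe recovery at 1 μg/mL, 37°C, 0.5 μL/min. A one-compartment plus ECF compartment model was fitted in NONMEM with plasma parameters fixed.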
# [7] = Cerebral microdialysis study in mice bearing SJ-DIPGx7; type: in vivo, CD1 nude mice; details: glioma mice, 100 mg/kg oral
# In short: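 Female CD1 nude mice with cortical allografts of 1·10^6 SJ-DIPGx7 cells (n=16); a guide cannula was implanted stereotactically into the cortex. After a single oral 100 mg/kg dose, tumor ECF was microdialysed with Ringer's after at least 1 h probe equilibration, and plasma was sampled at 0.08, 1.5 and 7 h (some at 24 h). ECF values were corrected by per-probe in vitro recovery. Data were fitted in NONMEM with plasma parameters and V3 fixed.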
# CDK-cyclin D1 = details: read-out: IC50 for CDK-cyclin D1; no reference given; cited from earlier work
# [8] = cited from earlier work
# [9] = Full-plasma PK study, glioma mice, 100 mg/kg oral
smiles,measurement,setting,value
CCN1CCN(Cc2ccc(Nc3ncc(F)c(-c4cc(F)c5nc(C)n(C(C)C)c5c4)n3)nc2)CC1 [abemaciclib],plasma AUC,[1],5520 ng·h/mL
same,"Kp,brain",[2]; 24 h,0.21 ± 0.04
same,"Kp,uu",[2]; 24 h,0.03 ± 0.01
same,plasma AUC,[2],"69,300 ng/ml*hr"
CC(=O)c1c(C)c2cnc(Nc3ccc(N4CCNCC4)cn3)nc2n(C2CCCC2)c1=O [palbociclib],"Kp,uu",[3],0.01 ± 0.003
same,"Kp,brain",[3]; dose 0.5 μmole/kg,0.13 ± 0.04
"CN(C)C(=O)c1cc2cnc(Nc3ccc(N4CCNCC4)cn3)nc2n1C1CCCC1 [ribociclib, Ribociclib]",fraction unbound at 30 min,[4],0.23
same,half-life,"[5]; CD1 nude, mouse, plasma, po, 100 mg/kg",4.67 ± 0.64 h
same,"θCL Clearance, Estimate (%RSE)",[5]; [9],2.78 (1.8) L/hr/kg
same,"θKa First-order absorption constant, Estimate (%RSE)",[5]; [9],2.75 (5.26) 1/hr
same,"θVc Volume of central compartment, Estimate (%RSE)",[5]; [9],18.6 (3.87) L/kg
same,"θCL23 Influx clearance from plasma to ECF compartment, Estimate (%RSE)",[6],0.124 (26.8) L/hr/kg
same,"θCL32 Efflux clearance from ECF to plasma compartment, Estimate (%RSE)",[6],7.78 (8.81) L/hr/kg
same,AUC(0-t),"[6]; CD1 nude, mouse, brain ECF, po, 100 mg/kg, Brain/tumor ECF AUC0–24h, n=12, brain ECF",736 ± 610 ng·h/mL
same,AUC(0-t),"[7]; CD1 nude, mouse, tumor ECF, po, 100 mg/kg, Brain/tumor ECF AUC0–24h, n=16, tumor ECF",433 ± 451 ng·h/mL
same,"θCL23 Influx clearance from plasma to ECF compartment, Estimate (%RSE)",[7],0.000000838 (24) L/hr/kg
same,"θCL32 Efflux clearance from ECF to plasma compartment, Estimate (%RSE)",[7],0.0000808 (11.5) L/hr/kg
same,IC50,CDK-cyclin D1,10 nM
same,fraction unbound,[8]; assumed value for phase I comparison,0.30
same,unbound AUC,"[8]; phase I study, assuming a fraction unbound of 0.30",~ 6000 ng/ml*hr
